PTEN del growth = growth suppression of PTEN-null HCT116, primary screen, cell-based, CellTiter-Glo | HCT116 PTEN-null viability, 60 h; hits give low values | viability, % at 10 µM | 1.2% of 140,000 active;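 active = viability at or below a set limit, 4 SD under the median of all tested compounds, cut at about 3.7% in these data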;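 note: PTEN knockout HCT116 line with beta catenin targeted HCT116 as companion control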
HUVEC inhibit = inhibitors of HUVEC proliferation, primary screen, cell-based, 384-well; CellTiter-Glo luminescence, 72 h; hits give low values; viability, % at 10 µM (by protocol); 1.1% of 86,000 active; AID 648, 2007;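 active = viability at or below 30%; inactive = viability above 30%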;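 note: 100% = median luminescence of DMSO-only cell control wells on each plate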
HCT116 bCat-KO = primary screen for growth suppressors in beta-catenin knockout HCT116 cells (colon tumor, human). HCT116 beta-catenin knockout viability, CellTiter-Glo, 60 h; hits give low values. viability, % at 10 µM. 1.5% of 140,000 active. AID 818, 2007;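 active = viability at or under a set limit, the compound median less 4 SD, cut at about 6% in these data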;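 note: 0% = Hyamine 1622 control at 20 µM and 100% = untreated cell control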
H69AR growth 86K = proliferation blockers of H69AR lung cancer cells, primary screen, cell-based, human, 86K library. H69AR lung tumor viability, ATP luminescence, 72 h; hits give low values. viability, % at 10 µM. 6% of 85,000 active;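 active = viability at or below 40%; inactive = viability above 40%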;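 note: multidrug resistant small cell line overexpressing MRP-1 efflux transporter; 100% = mean luminescence of untreated control wells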
Fibroblast inh = antiproliferative effect on LL 47 fibroblasts – human, LL 47 cells, CellTiter-Glo luminescence, primary screen; viability, % at 10 µM; AID 719, 2007; 1.1% of 85,000 active; LL 47 human lung fibroblast viability, ATP luminescence; hits give low values;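 active = viability at or below 50% in the single dose screen; inactive = viability above 50%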;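 note: compound exposure lasted 72 h before the ATP readout; 100% = median luminescence of untreated cell-only wells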
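Test system: LL 47 human lung fibroblasts / Quantity: 1,150 cells in each well / Medium: IMEM growth medium with 15% fetal bovine serum / Incubation: 72 h compound exposure at 37 °C after overnight plating / Detection: CellTiter-Glo luminescence measuring cellular ATP / Read-out: % viability versus median cells-only luminescence / Benchmarks: cell-only wells, no compound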
The depositor's hits bear a star; x = no result shown. The sample as a whole holds a higher share of hits than the screen did.

SMILES | PTEN del growth | HUVEC inhibit | HCT116 bCat-KO | H69AR growth 86K | Fibroblast inh
Cn1nc(-c2ccc(Cl)cc2)c2cc(C(=O)NCCCN3CCOCC3)sc21 | 27 | 2.9* | 15 | 43 | 39*
CC(C)(C)c1ccc(C(O)CCCN2CCC(C(O)(c3ccccc3)c3ccccc3)CC2)cc1 (centres undefined) | 0.8* | 2.4* | 0.7* | 0.8* | 2.6*
CC1CC(C(F)F)n2nc(C(=O)Nc3sc4c(c3C#N)CCC(C(C)(C)C)C4)nc2N1 (centres undefined) | 71 | 21* | 80 | 18* | 53
Cc1c(CCC(C)C)c(-n2ccnc2C)n2c(nc3ccccc32)c1C#N | 74 | 105 | 72 | 23* | 100
Cc1ccc2c(Cl)cc(Cl)c(OCC(=O)NC(=O)NCc3ccco3)c2n1 | 87 | 83 | 86 | 30* | 93
O=C(NC(=S)Nc1nc2c(ccc3ccccc32)s1)c1cccs1 | 83 | x | 88 | x | x
O=C(CSc1nnc(-c2cccs2)n1-c1ccccc1)NCC1CCCO1 (centres undefined) | 98 | 106 | 94 | 92 | 98
Cc1oc(-c2ccc(Cl)cc2)nc1CN1CCC(C(=O)N2CCN(Cc3ccccc3)CC2)CC1 | 7 | 16* | 2.0* | 83 | 82
Cc1[nH]c2ccccc2c1C1(O)C(=O)N(C(C)C)c2ccccc21 (centres undefined) | 95 | 92 | 95 | 47 | 91
Cc1ccc(NC(=O)CSc2nnc(-c3ccco3)c(-c3ccco3)n2)cc1 | 23 | 44 | 18 | 26* | 65
CSc1cc(-c2ccccc2)n(Cc2ccc(Cl)cc2Cl)c(=O)c1C#N | 102 | 93 | 96 | 36* | 94
COCCOC(=O)c1[nH]c2c(c1C)C(=O)CC(c1ccc(F)cc1)C2 (centres undefined) | 27 | 59 | 28 | 25* | 86
O=[N+]([O-])c1ccc(/C=N/Nc2nc(-c3ccccc3)c3cc(Br)ccc3n2)o1 | 1.4* | x | 1.7* | x | x
CCOc1ccc(-c2[nH]ncc2-c2ccc(OC)c(OC)c2)c(O)c1 | 25 | 67 | 22 | 14* | 59
CCOC(=O)c1ccc(NC(=O)C2CCN(S(=O)(=O)CC)CC2)cc1 | 105 | 87 | 108 | 70 | 96
N#CC1=C(N)c2ccccc2CC12CCCCC2 | 87 | 79 | 91 | 86 | 93
COc1ccc2cc(C(c3nnnn3C3CCCC3)N3CCCCCC3)c3nnnn3c2c1 (centres undefined) | 2.3* | 43 | 9 | 40 | 95
O=c1[nH][nH]c(-c2ccccc2O)c1C(C[N+](=O)[O-])c1ccc(Cl)cc1Cl (centres undefined) | 58 | x | 36 | x | x
COc1ccc(C2(O)CC3CCC(C2)N3c2nc(C)cc(C)c2C#N)cc1 (centres undefined) | 75 | 90 | 88 | 31* | 93
O=C1CN(c2ccc(Cl)cc2)C(=O)CN1NC(=S)Nc1ccc(Cl)cc1 | 96 | x | 91 | x | x
COc1ccc(S(=O)(=O)Nc2ccc(O)c(Sc3ncn[nH]3)c2)cc1 | 89 | 86 | 97 | 92 | 92
O=C(CCCCn1c(=O)c2ccccc2n(CC(=O)Nc2cccc(F)c2)c1=O)NCc1ccco1 | 102 | 88 | 98 | 92 | 75
CCCSc1ccc2nc(NC(=O)OC)[nH]c2c1 | 12 | 45 | 9 | 20* | 53
CCc1ccc(NC(=O)Cn2c(=O)n(CCCC(=O)NCc3ccco3)c(=O)c3ccccc32)cc1 | 92 | 41 | 99 | 30* | 82
CCOC(=O)Cn1c2c(c(=N)c3c1CCC3)CCC2 | 92 | 95 | 94 | 96 | 96
SMILES | PTEN del growth | HUVEC inhibit | HCT116 bCat-KO | H69AR growth 86K | Fibroblast inh
COc1cccc(C2C=C(c3ccc(OC)cc3OC)Nc3nnnn32)c1 (centres undefined) | 9 | 64 | 10 | 15* | 62
CSc1ccc(/C=C(/NC(=O)c2ccc(C)cc2)C(=O)Nc2cccc(F)c2)cc1 | 98 | x | 94 | x | x
O=C(Nc1nc(NC(=O)c2ccco2)n(-c2ccccc2)n1)c1ccccc1 | 11 | 93 | 7 | 1.4* | 35*
O=C(Nc1nc(-c2ccccn2)cs1)C1COc2ccccc2O1 (centres undefined) | 12 | 32 | 7 | 45 | 44*
CC1CCCN(S(=O)(=O)c2ccc(NC(=O)Cn3nnc(-c4ccccc4F)n3)cc2)C1 (centres undefined) | 106 | 63 | 96 | 45 | 98
O=C(Nc1cccc(F)c1)C1CCN(C(=O)c2ccc(Br)cc2)CC1 | 69 | 92 | 69 | 34* | 102
COc1ccc(NC(=O)COn2nnc3ccc(Cl)cc32)cc1OC | 83 | 93 | 88 | 39* | 86
CCOc1ccc(OCC)c(NC(=O)CN2CCN(c3cccc(C)c3)CC2)c1 | 93 | 106 | 88 | 71 | 98
CN(CC(=O)Nc1nc2ccccc2s1)S(=O)(=O)c1ccc(Cl)cc1 | 94 | 67 | 89 | 36* | 88
CCOc1ccc(OCC)c(S(=O)(=O)NCc2ccccn2)c1 | 97 | 105 | 95 | 87 | 100
O=c1[nH]c2ccccc2n2c(-c3ccncc3)nnc12 | 84 | x | 89 | x | x
CCOC(=O)C1=C(c2ccccc2)N=c2s/c(=C\c3cccc(O)c3)c(=O)n2C1c1cccs1 (centres undefined) | 1.5* | x | 1.5* | x | x
Cn1c(-c2cc(Br)ccc2O)n[nH]c1=S | 83 | 88 | 90 | 100 | 93
CCCCC(=O)Nc1cc(OC)c(NC(=O)C2CCCCC2)cc1OC | 98 | 91 | 97 | 90 | 93
O=C(NNS(=O)(=O)c1cc(Cl)cc(Cl)c1)c1sccc1-n1cccc1 | 92 | x | 80 | x | x
CC(=O)c1nn(-c2cccc(Br)c2)cc1C(=O)c1ccc(Cl)cc1 | 75 | x | 62 | x | x
Cc1cc(NCCCn2ccnc2)n2nc(-c3ccc(F)cc3)cc2n1 | 81 | 92 | 72 | 67 | 88
CC(C)Cc1nc2oc3c(N4CCN(C)CC4)ncnc3c2c2c1CCCC2 | 85 | 94 | 89 | 84 | 104
O=C(Cc1ccc2c(c1)CCCC2)Nc1ccc2ccccc2c1 | 78 | x | 87 | x | x
CN1C2C=C3C(C#N)=C(N)C(C#N)(C#N)[C@@H](c4cccc(F)c4)[C@@H]3C1CC2 (some centres undefined) | 97 | 100 | 94 | 81 | 98
Cc1cc(NC(=O)c2cc(C(C)C)on2)nn1Cc1ccc(Cl)cc1 | 36 | 92 | 16 | 93 | 103
Cc1cc(C)n(-c2nc3sc4c(c3c(=O)[nH]2)CCCC4)n1 | 2.6* | 53 | 4.7* | 28* | 51
CCCCOc1ccc(CN(C)c2ncnc(N)n2)cc1 | 60 | 78 | 55 | 35* | 91
COc1ccccc1-n1c(CNC(=O)c2ccco2)nnc1SCC(=O)Nc1nccs1 | 84 | 71 | 86 | 33* | 95
O=C(/C=C/c1ccc(Br)cc1)NC1CCCCCC1 | 99 | x | 100 | x | x
SMILES | PTEN del growth | HUVEC inhibit | HCT116 bCat-KO | H69AR growth 86K | Fibroblast inh
COc1ccc(Br)cc1CNC(C)c1ccccc1 (centres undefined) | 74 | x | 74 | x | x
O=C(COc1cccc2c1CCN(Cc1ccc(Br)cc1)C2=O)NCc1ccco1 | 100 | x | 93 | x | x
O=C(C1=NNCC1c1ccccc1)C1CO1 (centres undefined) | 58 | x | 54 | x | x
CCOC(=O)C1=C(c2ccccc2)Nc2ncnn2C1c1cccc(OC)c1OC (centres undefined) | 85 | 88 | 91 | 39* | 91
O=C(CN(Cc1ccccc1)C(=O)CSc1nnc(COc2ccccc2)o1)NC1CCCC1 | 71 | 94 | 70 | 73 | 97
O=C(CSc1nc2c(cnn2-c2ccccc2)c(=O)[nH]1)c1ccc(Cl)cc1 | 103 | 88 | 93 | 36* | 98
Cc1cc(C)c(O)c(-c2cc(C(=O)NCc3ccccc3)[nH]n2)c1 | 79 | 85 | 99 | 90 | 110

Screening results as filed in PubChem.
